In the library only some 4.3% were active in any assay of this set; here they are far more common.
PREPL inh: human PREPL enzyme inhibition. Q4J6C6. recombinant PREPL, fluorescence polarization activity-based probe. inhibition, % at 5.96 µM. 320,000 tested, 0.68% active; in the data active = inhibition above about 43%
Rin1-Abl PPI inh: human Rin1-Abl interaction inhibition. inhibition, % at 7.35 µM. TR-FRET Rin1/Abl binding, biochemical. AID 588664. 360,000 tested, 0.4% active; in the data active = inhibition above about 5%, passing the limit was not always enough
ALR inh: inhibitors of human sulfhydryl oxidase ALR; P55789; purified ALR, DTT oxidation, H2O2 HRP-luminol luminescence; inhibition, % (concentration not given with the values); 290,000 tested, 3.8% active;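 active = mean replicate inhibition above about 79%, with every replicate also reaching it, limit read from the data; inconclusive = only one of the two criteria met; inactive = mean below limit and not every replicate reaching it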
UBC13 inh: blocks human UBC13 polyubiquitin chain formation | 330,000 tested, 0.47% active | TR-FRET | P61088 | inhibition, % at 20 µM | AID 485273; in the data active = inhibition above about 45%, passing the limit was not always enough; inconclusive = no clear call, values can overlap the other calls
RBBP9 inh: inhibitors of human serine hydrolase RBBP9; O75884; recombinant RBBP9, FP-Rh probe fluorescence polarization; inhibition, % at 7.94 µM; 220,000 tested, 0.2% active;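 active = inhibition above the campaign mean of all tested compounds plus 3 SD, cut at about 14% in these data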
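System: RBBP9 protein | Quantity: 2.5 µM RBBP9 dispensing solution, before mixing | Reagent: FP-Rh probe, 375 nM dispensing solution | Timing: Enzyme-compound preincubation 30 min, then probe labeling 45 min, 25 °C | Measured by: Fluorescence polarization | Read-out: % inhibition | Replication: One well per compound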
UBC9 SUMO inh: blocks human SUMOylation mediated by UBC9 | P63279 | HTRF SUMOylation assay, SAE1/SAE2 + UBC9, in vitro | inhibition, % at 35 µM | 290,000 tested, 0.36% active; in the data active = inhibition above about 50%, passing the limit was not always enough; inconclusive = no clear call, values can overlap the other calls
Hits are given with their value; . = inactive; ? = inconclusive; / = no result shown.

SMILES | PREPL inh | Rin1-Abl PPI inh | ALR inh | UBC13 inh | RBBP9 inh | UBC9 SUMO inh
CCN(C(=S)NC(=O)CCc1ccccc1)c1ccccc1 | . | . | 77 | . | . | .
COc1cccc(Oc2cn[nH]c2-c2ccc(OC)cc2O)c1 | . | . | . | . | . | .
COc1ccc(/C=C2\SC(=Nc3ccccc3)NC2=O)cc1 | / | / | . | . | / | .
CCCc1nc(SCC(=O)c2ccc(F)cc2)c2ccccc2n1 | . | . | 99 | . | . | .
Cc1ccc(-n2ccnc(SCC(=O)NC3CCCC3)c2=O)cc1F | . | . | 94 | . | / | /
CCCCn1c(N)c(N(CCOC)C(=O)c2ccc(C)o2)c(=O)[nH]c1=O | . | . | . | . | / | /
NCc1ccc(-c2nc3ccccc3o2)cc1 | / | / | / | / | / | .
Cc1ccccc1OCC(=O)Nc1ccccc1NC(=O)c1ccco1 | . | . | . | . | / | .
O=C(NC1CCCCC1)c1cc([N+](=O)[O-])[nH]n1 | . | . | . | . | . | .
CCCCN1C(N)=NC[C@@H]1C(C)O (some centres undefined) | . | . | . | . | / | /
S=C(Nc1ccc(N2CCOCC2)cc1)Nc1ccc2snnc2c1 | . | . | 95 | . | . | .
Nc1ccc2nc(CCCCc3nc4ccccc4[nH]3)[nH]c2c1 | / | . | 99.6 | . | / | .
CCOC(=O)N1CCN=C1SCc1ccc(Cl)c(Cl)c1 | . | . | 98.6 | . | . | .
COc1cccc(/C=N/NC(=S)Nc2cccnc2)c1 | . | . | . | . | . | .
COc1ccc(/C=C2\Oc3cc(OCC(=O)N4CCC(C(=O)O)CC4)ccc3C2=O)c(OC)c1OC | . | . | 91.1 | . | / | .
COC(=O)CC1=NN(c2nc3ccccc3s2)C(=O)/C1=C/N(C)C | . | . | 96 | . | . | .
Cc1ccc2c(c1)-c1ccccc1S(=O)(=O)N2 | . | . | 94.9 | . | . | .
c1ccc(-c2nn(-c3ccccc3)[n+](-c3ccccc3)n2)cc1 | / | . | / | / | / | /
COc1cccc(/C=N/Nc2snc(SC)c2C#N)c1O | . | . | 86 | . | . | .
O=C(Nc1sc2c(c1C(=O)O)CCCCC2)c1ccccc1 | . | . | . | . | . | .
Cc1ccc(C(=O)N/C(=C\c2ccccc2F)c2nc(=S)[nH][nH]2)cc1 | . | . | 98 | . | . | .
Fc1ccc(Br)cc1C1C=C(c2ccc(Br)s2)Nc2ncnn21 (centres undefined) | . | . | 88 | . | . | .
C=CCn1c(=S)[nH]c2scc(-c3ccc(C)o3)c2c1=O | . | . | 98 | . | . | .
CN(C)c1cc(-c2ccc([N+](=O)[O-])cc2)oc(=O)c1Cl | . | . | . | . | . | .
Cc1ccc(CSC2=NCCN2C(=O)C2CC2)cc1 | . | . | . | . | . | .
SMILES | PREPL inh | Rin1-Abl PPI inh | ALR inh | UBC13 inh | RBBP9 inh | UBC9 SUMO inh
O=C(Nc1cccc(S(=O)(=O)NC2=NCCCCC2)c1)c1cc(-c2ccncc2)nc2ccccc12 | . | . | . | . | . | .
Cc1ccccc1CSc1nnc(-c2cnccn2)n1C | . | . | . | . | . | .
CC(C)CCCN1C(N(C)C)=NC[C@@H]1C | . | . | / | . | / | /
CC1(C)CN(C2CCCCC2)C(=O)[C@H]1CC(=O)Nc1ccc(Br)cc1 | / | . | / | / | / | /
c1ccc2c(-c3cccc4nccn34)cncc2c1 | / | . | / | / | / | /
COc1ccc(-n2c(Cc3cccn3C)nnc2SCC(=O)Nc2cccc(C)c2C)cc1 | . | . | 89 | . | . | .
NC(=S)NNc1cccc(Cl)c1 | . | . | 98 | . | . | .
COc1ccc(/C(C)=N/NC(=O)Cc2c(C)nc(C)[nH]c2=O)cc1 | . | . | . | . | . | .
CCc1c(C)nc(SCC(=O)N2CC(C)OC(C)C2)[nH]c1=O (centres undefined) | . | . | . | . | / | /
COCCCNC(=O)c1ccccc1Oc1ccccc1 | . | . | 98 | . | . | .
COc1ccccc1C(=O)N/C(=C/c1ccco1)C(=O)Nc1cccc(C(=O)O)c1 | . | . | . | . | / | .
O=[N+]([O-])c1ccc(Cl)c(C[n+]2cccc3ccccc32)c1 | . | . | . | . | / | .
CN(C)CCCNC(=S)Nc1ccc(Oc2ccccc2)cc1 | . | . | 93 | . | . | .
O=C(CSc1ccccc1)NCCc1ccccc1 | . | . | . | . | / | .
C/C(=N\Nc1ccc(S(=O)(=O)N2CCCCC2)cn1)c1ccc(O)cc1 | . | . | 91.4 | . | / | /
COCC(=O)NCCSc1c(C)[nH]c2ccccc12 | . | . | 86.1 | . | . | .
O=C1COc2ccc(C(=O)/C=C/c3ccccc3)cc2N1 | . | . | 97 | . | . | .
Cc1cc(C)cc(N(CC(=O)Nc2ccccc2)C2=NC3CS(=O)(=O)CC3S2)c1 (centres undefined) | . | . | 98 | . | . | .
O=C1Nc2ccccc2C(=O)N2CCCCC12 (centres undefined) | . | . | . | . | . | .
CC(C)C[C@H]1CNC(=S)N1C[C@H]1CCCN1C[C@H](Cc1ccc(O)cc1)N1C[C@H](Cc2ccccc2)N(CCc2ccccc2)C1=S | / | . | / | / | / | /
CCOc1ccc(Cl)cc1-c1cc(C(=O)NCCOC)[nH]n1 | / | . | / | / | / | /
S=c1[nH]nc(-c2ccco2)n1Cc1ccccc1 | . | . | 92 | . | . | .
CC(C)(C)c1ccc(-c2c(C(=O)O)c(C(=O)O)c3n2CSC3)cc1 | . | . | . | . | / | .
CCOc1ccc(NC(=O)CSc2nc(=O)n(CCN3CCOCC3)c3c2CCCC3)cc1 | . | . | . | . | / | /
CCCN(CCC)CCCNC(=O)CS(=O)Cc1nc(-c2ccc(OC)c(OC)c2)oc1C (centres undefined) | . | . | 100 | . | . | .
SMILES | PREPL inh | Rin1-Abl PPI inh | ALR inh | UBC13 inh | RBBP9 inh | UBC9 SUMO inh
CCCC(=O)NNc1c2ccccc2nc2ccccc12 | . | . | 99 | . | . | .
CC(=O)c1c(CC(=O)O)[nH]n(-c2nc3ccccc3s2)c1=O | . | . | 97 | . | . | .
Cn1cnc2c(oc3ccccc32)c1=O | . | . | . | . | / | /
O=C(/C=C/c1c(F)cccc1Cl)c1ccc(O)cc1 | . | . | . | . | . | .
CC(=O)Oc1ccc(Nc2ccccc2)cc1 | . | . | 99 | . | . | .
Cc1ccc(C(=O)N2CCc3ccccc32)cc1C | / | . | / | / | / | /
